Data from ChEMBL document CHEMBL2321664, “L-Aminoacyl-triazine derivatives are isoform-selective PI3Kβ inhibitors that target non-conserved Asp862 of PI3Kβ” (ACS Med Chem Lett, 2013).

How the values were obtained:
[1] = target: T1, Phosphatidylinositol 4,5-bisphosphate 3-kinase catalytic subunit beta isoform (Homo sapiens, UniProt P42338); assay: Inhibition of wild type PI3K-beta (unknown origin) assessed as decrease in ATP consumption using phosphatidylinositol bisphosphate and 100 uM ATP as substrate measured after 60 mins by luminescence assay
Method in brief: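 Kinase-Glo read-out with 100 μM ATP, run alongside the D862Q mutant and the wild-type and reciprocal-mutant PI3Kα forms. IC50 is the mean of at least two duplicate experiments.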

[2] = target: T1, Phosphatidylinositol 4,5-bisphosphate 3-kinase catalytic subunit beta isoform; assay: Inhibition of PI3K-beta (unknown origin) assessed as decrease in ATP consumption using phosphatidylinositol bisphosphate and 10 uM ATP as substrate measured after 60 mins by luminescence assay
[3] = target: Phosphatidylinositol 4,5-bisphosphate 3-kinase catalytic subunit beta isoform (Homo sapiens, UniProt P42338, D862Q); assay: Inhibition of recombinant PI3K-beta D862Q mutant (unknown origin) expressed in baculovirus infected Sf21 cells assessed as decrease in ATP consumption using phosphatidylinositol bisphosphate and 100 uM ATP as substrate measured after 60 mins by luminescence assay
Method in brief: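 Kinase-Glo luminescent read-out of kinase activity with 100 μM ATP. Run alongside the wild-type PI3Kβ enzyme and the wild-type and reciprocal-mutant PI3Kα enzymes. IC50 values are means of at least two duplicate experiments.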

[4] = target: RAC-alpha serine/threonine-protein kinase (Homo sapiens, UniProt P31749); assay: Inhibition of IGF-1 induced Akt phosphorylation in PTEN-deficient human MDA-MB-468 cells pretreated for 2 hrs before IGF1 induction measured after 15 mins by Western blot analysis; type: cell-based
[5] = target: T2, Phosphatidylinositol 4,5-bisphosphate 3-kinase catalytic subunit delta isoform (Homo sapiens, UniProt O00329); assay: Inhibition of PI3K-delta (unknown origin) assessed as decrease in ATP consumption using phosphatidylinositol bisphosphate and 10 uM ATP as substrate measured after 60 mins by luminescence assay
T2 sequence (O00329 whole entry): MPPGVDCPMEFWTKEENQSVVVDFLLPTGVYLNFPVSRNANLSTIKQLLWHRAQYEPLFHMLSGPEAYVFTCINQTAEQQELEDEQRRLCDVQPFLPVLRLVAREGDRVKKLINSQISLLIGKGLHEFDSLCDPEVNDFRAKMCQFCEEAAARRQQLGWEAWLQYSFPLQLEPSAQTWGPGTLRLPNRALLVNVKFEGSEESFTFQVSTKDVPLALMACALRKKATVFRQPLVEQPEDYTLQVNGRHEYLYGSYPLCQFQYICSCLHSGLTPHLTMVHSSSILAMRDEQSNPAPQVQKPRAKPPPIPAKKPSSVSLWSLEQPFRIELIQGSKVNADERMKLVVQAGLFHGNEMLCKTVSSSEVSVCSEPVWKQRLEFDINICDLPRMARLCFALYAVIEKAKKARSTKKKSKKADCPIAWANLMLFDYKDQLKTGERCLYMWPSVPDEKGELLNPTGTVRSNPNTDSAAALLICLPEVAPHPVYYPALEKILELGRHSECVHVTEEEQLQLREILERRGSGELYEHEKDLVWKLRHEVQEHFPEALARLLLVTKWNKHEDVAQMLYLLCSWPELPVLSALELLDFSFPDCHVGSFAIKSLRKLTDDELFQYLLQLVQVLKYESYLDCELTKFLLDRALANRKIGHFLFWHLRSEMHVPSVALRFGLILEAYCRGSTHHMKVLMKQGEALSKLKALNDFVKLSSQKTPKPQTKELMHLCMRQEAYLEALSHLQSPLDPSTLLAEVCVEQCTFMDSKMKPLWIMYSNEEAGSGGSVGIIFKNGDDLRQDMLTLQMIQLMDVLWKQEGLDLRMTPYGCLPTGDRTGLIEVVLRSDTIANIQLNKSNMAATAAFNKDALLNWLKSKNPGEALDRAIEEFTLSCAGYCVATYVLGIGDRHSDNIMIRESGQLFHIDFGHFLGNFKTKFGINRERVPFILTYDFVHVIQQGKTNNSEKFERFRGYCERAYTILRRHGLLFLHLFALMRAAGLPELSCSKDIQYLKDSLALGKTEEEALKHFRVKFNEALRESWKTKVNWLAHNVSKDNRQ

[6] = target: Phosphatidylinositol 4,5-bisphosphate 3-kinase catalytic subunit gamma isoform (Homo sapiens, UniProt P48736); assay: Inhibition of PI3K-gamma (unknown origin) assessed as decrease in ATP consumption using phosphatidylinositol bisphosphate and 10 uM ATP as substrate measured after 60 mins by luminescence assay
[7] = target: Phosphatidylinositol 4,5-bisphosphate 3-kinase catalytic subunit alpha isoform (Homo sapiens, UniProt P42336); assay: Inhibition of PI3K-alpha (unknown origin) assessed as decrease in ATP consumption using phosphatidylinositol bisphosphate and 10 uM ATP as substrate measured after 60 mins by luminescence assay
Sequence of Phosphatidylinositol 4,5-bisphosphate 3-kinase catalytic subunit alpha isoform (P42336 whole entry, canonical isoform): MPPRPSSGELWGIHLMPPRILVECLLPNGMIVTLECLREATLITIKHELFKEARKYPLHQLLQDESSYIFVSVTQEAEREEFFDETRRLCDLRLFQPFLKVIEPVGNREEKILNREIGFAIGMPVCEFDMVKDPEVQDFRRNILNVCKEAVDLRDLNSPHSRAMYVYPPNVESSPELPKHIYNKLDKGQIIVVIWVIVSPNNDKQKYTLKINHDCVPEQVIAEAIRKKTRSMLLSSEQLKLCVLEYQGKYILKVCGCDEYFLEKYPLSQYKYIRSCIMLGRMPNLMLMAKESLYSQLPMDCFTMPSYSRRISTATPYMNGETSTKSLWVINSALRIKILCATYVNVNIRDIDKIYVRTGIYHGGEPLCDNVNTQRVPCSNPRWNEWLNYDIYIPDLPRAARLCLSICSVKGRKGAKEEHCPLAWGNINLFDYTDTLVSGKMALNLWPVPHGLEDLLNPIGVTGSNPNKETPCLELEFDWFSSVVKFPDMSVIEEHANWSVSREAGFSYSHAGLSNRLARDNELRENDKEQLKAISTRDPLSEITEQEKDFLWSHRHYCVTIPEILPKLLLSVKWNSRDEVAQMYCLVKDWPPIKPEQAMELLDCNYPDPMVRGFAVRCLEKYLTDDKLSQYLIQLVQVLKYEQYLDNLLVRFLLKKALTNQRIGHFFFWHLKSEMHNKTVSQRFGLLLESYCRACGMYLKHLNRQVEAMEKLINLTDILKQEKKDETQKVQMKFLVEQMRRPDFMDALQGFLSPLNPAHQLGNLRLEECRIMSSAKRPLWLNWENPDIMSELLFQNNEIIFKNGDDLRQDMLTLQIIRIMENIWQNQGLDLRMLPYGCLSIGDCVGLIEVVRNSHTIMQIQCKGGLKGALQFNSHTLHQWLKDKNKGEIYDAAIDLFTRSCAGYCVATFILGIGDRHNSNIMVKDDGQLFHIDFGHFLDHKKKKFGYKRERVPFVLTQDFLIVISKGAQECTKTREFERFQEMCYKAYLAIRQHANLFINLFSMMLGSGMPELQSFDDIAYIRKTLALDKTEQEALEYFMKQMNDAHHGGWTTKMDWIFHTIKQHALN

Sequence of Phosphatidylinositol 4,5-bisphosphate 3-kinase catalytic subunit beta isoform (Homo sapiens, UniProt P42338, D862Q) (P42338 whole entry D862Q, canonical isoform): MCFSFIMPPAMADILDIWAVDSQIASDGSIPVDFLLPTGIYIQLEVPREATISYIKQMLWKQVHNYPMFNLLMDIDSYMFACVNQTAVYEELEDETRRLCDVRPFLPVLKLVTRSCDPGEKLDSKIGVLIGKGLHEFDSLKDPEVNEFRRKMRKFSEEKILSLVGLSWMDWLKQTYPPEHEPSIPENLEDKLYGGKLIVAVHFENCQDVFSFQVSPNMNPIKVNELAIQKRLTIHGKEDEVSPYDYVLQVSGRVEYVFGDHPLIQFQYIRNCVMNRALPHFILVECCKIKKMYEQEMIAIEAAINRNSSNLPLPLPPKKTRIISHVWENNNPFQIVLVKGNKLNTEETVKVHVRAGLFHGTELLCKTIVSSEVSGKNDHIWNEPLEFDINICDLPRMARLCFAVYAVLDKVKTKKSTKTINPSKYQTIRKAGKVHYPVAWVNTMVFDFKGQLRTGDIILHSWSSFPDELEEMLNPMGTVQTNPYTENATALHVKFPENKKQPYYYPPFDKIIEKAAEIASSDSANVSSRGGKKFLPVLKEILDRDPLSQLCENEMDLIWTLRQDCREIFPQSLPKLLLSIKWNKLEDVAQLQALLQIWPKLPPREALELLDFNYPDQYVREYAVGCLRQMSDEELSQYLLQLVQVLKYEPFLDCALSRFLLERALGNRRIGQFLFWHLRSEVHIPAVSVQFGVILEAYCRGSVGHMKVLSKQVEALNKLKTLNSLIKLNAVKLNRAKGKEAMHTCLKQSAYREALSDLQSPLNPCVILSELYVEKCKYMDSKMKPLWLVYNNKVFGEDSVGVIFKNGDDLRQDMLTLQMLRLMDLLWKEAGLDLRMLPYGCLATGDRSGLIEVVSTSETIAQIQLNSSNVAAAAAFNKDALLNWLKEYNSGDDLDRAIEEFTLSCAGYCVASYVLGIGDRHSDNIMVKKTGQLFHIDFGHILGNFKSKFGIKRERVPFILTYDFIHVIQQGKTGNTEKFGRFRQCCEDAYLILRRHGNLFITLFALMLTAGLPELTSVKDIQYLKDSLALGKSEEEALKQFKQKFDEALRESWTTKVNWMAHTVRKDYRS
T1 sequence (P42338 whole entry, canonical isoform): as the sequence (P42338 whole entry D862Q, canonical isoform) above, with Q862D counted along it
Sequence of Phosphatidylinositol 4,5-bisphosphate 3-kinase catalytic subunit gamma isoform (P48736 whole entry, canonical isoform): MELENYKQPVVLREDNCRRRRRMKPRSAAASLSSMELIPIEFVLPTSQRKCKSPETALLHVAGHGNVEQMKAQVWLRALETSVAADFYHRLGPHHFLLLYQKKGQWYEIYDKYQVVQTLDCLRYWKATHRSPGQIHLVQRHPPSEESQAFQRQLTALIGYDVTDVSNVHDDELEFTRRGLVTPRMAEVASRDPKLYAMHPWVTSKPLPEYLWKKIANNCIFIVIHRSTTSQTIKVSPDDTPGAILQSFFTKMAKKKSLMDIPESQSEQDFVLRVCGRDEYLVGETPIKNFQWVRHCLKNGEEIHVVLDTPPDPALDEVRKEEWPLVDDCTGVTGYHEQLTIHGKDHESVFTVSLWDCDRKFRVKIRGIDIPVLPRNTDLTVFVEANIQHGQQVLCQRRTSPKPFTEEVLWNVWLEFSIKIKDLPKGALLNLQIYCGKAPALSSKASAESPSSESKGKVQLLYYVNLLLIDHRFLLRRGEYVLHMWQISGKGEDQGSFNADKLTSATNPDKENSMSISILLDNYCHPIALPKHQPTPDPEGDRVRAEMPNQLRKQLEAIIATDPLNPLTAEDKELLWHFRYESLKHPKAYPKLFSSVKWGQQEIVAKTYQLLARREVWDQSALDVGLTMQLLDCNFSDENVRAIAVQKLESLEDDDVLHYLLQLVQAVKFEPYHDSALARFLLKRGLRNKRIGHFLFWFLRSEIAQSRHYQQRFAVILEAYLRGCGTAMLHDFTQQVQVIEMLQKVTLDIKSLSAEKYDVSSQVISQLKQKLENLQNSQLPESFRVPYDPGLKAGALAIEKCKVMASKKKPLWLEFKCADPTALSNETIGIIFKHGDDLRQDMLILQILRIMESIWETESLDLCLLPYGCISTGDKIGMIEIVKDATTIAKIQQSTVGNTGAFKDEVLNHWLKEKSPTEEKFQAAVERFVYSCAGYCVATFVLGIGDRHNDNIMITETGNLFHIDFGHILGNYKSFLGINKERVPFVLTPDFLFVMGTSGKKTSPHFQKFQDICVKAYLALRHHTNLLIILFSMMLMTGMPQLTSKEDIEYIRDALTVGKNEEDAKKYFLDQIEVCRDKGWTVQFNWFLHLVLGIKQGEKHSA
Sequence of RAC-alpha serine/threonine-protein kinase (P31749 whole entry, canonical isoform): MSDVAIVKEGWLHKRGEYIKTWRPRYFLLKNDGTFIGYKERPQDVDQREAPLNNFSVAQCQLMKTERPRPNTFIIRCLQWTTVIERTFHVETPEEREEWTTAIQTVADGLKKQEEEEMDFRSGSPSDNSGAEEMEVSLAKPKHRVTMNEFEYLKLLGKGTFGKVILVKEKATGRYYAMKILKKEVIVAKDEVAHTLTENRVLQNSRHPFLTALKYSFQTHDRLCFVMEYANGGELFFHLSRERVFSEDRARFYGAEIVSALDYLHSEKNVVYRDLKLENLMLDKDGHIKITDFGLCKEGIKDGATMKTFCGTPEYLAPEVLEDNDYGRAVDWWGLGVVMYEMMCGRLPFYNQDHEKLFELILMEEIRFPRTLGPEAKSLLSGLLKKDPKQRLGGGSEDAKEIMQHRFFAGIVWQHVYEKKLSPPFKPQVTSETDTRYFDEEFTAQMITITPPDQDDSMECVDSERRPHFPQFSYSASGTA

| IC50 [2] [µM] | IC50 [5] [µM] | IC50 [6] [µM] | IC50 [7] [µM] | Structure (SMILES) | IC50 [1] [µM] | IC50 [3] [µM] | IC50 [4] [µM] | inhibition [4] |
| --- | --- | --- | --- | --- | --- | --- | --- | --- |
| 0.054 | 0.026 | 0.38 | 0.042 | CC(=O)NCC(=O)N1CCN(c2nc(N3CCOCC3)nc(-n3c(C(F)F)nc4ccccc43)n2)CC1 | – | – | – | – |
| 0.22 | 1.2 | > 10 | 3.3 | N[C@@H](Cc1ccc(O)cc1)C(=O)N1CCN(c2nc(N3CCOCC3)nc(-n3c(C(F)F)nc4ccccc43)n2)CC1 | – | – | – | – |
| 0.26 | 0.29 | 8 | 1.5 | CN[C@@H](C)C(=O)N1CCN(c2nc(N3CCOCC3)nc(-n3c(C(F)F)nc4ccccc43)n2)CC1 | – | – | – | – |
| 2.4 | 0.33 | > 10 | 1.6 | CN(C)CC(=O)N1CCN(c2nc(N3CCOCC3)nc(-n3c(C(F)F)nc4ccccc43)n2)CC1 | – | – | – | – |
| 0.05 | 0.67 | > 10 | 2.3 | NCCCC[C@H](N)C(=O)N1CCN(c2nc(N3CCOCC3)nc(-n3c(C(F)F)nc4ccccc43)n2)CC1 | – | – | – | – |
| > 10 | 3.6 | > 10 | – | N[C@H](Cc1ccccc1)C(=O)N1CCN(c2nc(N3CCOCC3)nc(-n3c(C(F)F)nc4ccccc43)n2)CC1 | – | – | – | – |
| 0.098 | 0.058 | 3.9 | 0.72 | NCCC(=O)N1CCN(c2nc(N3CCOCC3)nc(-n3c(C(F)F)nc4ccccc43)n2)CC1 | – | – | – | – |

The remaining lines, values behind:

| Structure (SMILES) | IC50 [2] [µM] | IC50 [5] [µM] | IC50 [6] [µM] | IC50 [7] [µM] | IC50 [1] [µM] | IC50 [3] [µM] | IC50 [4] [µM] | inhibition [4] |
| --- | --- | --- | --- | --- | --- | --- | --- | --- |
| N[C@@H](Cc1ccccc1)C(=O)N1CCN(c2nc(N3CCOCC3)nc(-n3c(C(F)F)nc4ccccc43)n2)CC1 | 0.063 | 2.2 | – | – | 0.074 | 6 | < 0.01 | Dose-dependent effect |
| O=C([C@@H]1CCCN1)N1CCN(c2nc(N3CCOCC3)nc(-n3c(C(F)F)nc4ccccc43)n2)CC1 | 0.026 | 0.39 | > 10 | 2.2 | – | – | – | – |
| NCC(=O)N1CCN(c2nc(N3CCOCC3)nc(-n3c(C(F)F)nc4ccccc43)n2)CC1 | 0.035 | 0.11 | 9.9 | 1.5 | – | – | – | – |
| C[C@H](N)C(=O)N1CCN(c2nc(N3CCOCC3)nc(-n3c(C(F)F)nc4ccccc43)n2)CC1 | 0.031 | 0.49 | – | – | 0.062 | 0.89 | – | – |
| CC[C@H](C)[C@H](N)C(=O)N1CCN(c2nc(N3CCOCC3)nc(-n3c(C(F)F)nc4ccccc43)n2)CC1 | 0.067 | 1 | > 10 | – | 0.14 | 1.4 | – | – |
| C[C@@H](N)C(=O)N1CCN(c2nc(N3CCOCC3)nc(-n3c(C(F)F)nc4ccccc43)n2)CC1 | 1 | 0.07 | 2 | – | – | – | – | – |
